Assay outcomes as filed in PubChem.
PRMT1 inh – PRMT1 (human) inhibition, primary screen; Q99873; recombinant PRMT1, activity-based probe fluorescence polarization; inhibition, % at 2.79 µM; 370,000 tested, 1.3% active; AID 652257;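 active = inhibition above about 21% made by adding two undisclosed values, limit read from the data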
mABHD4 FP – inhibits mouse alpha/beta hydrolase domain 4 | Q8VD66 | purified mABHD4, FP-Rh probe fluorescence polarization | inhibition, % at 8.92 µM | 370,000 tested, 0.54% active;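 active = inhibition exceeding the mean over every tested compound plus 3 SD, cut at about 30% in these data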;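 also: 0% = plate median of compound wells and 100% = S159A mutant with DMSO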
Target sequence (Q8VD66 whole entry, looked up, the tested form may be a part): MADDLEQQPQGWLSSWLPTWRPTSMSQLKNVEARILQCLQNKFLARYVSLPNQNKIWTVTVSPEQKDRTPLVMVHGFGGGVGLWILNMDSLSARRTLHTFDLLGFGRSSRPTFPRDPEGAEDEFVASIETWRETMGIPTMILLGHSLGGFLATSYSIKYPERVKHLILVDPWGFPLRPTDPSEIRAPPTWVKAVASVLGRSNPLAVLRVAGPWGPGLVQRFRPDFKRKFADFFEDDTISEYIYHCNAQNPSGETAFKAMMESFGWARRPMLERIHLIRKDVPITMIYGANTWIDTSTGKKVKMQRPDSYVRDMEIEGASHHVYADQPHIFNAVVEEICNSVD
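System: mouse ABHD4 enzyme, wild type / Medium: HEPES pH 7.0, NaCl, Pluronic buffer / Reagent: FP-Rh activity-based fluorescent probe / Control set: S159A mutant high control, sample median low control / Detection: fluorescence polarization with parallel and perpendicular emission, 525/598 nm / Schedule: 45 min + 60 min at 25 °C / Compound dosing: 8.92 µM, single dose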
SIAE primary – human SIAE inhibition, primary screen; Q9HAT2; SIAE FP-Rh probe binding, fluorescence polarization; inhibition, % at 9.66 µM; 370,000 tested, 0.69% active;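 active = inhibition above a cutoff: mean of compounds within the control limits plus 3 SD of those, cut at about 17% in these data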;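 also: 0% = plate median of compound wells and 100% = probe without SIAE protein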
TCR-CD3 inh – inhibitors of human TCR-CD3 interaction. TAMRA-labeled TCR probe fluorescence, biochemical. inhibition, % at 9.4 µM. 360,000 tested, 0.37% active. AID 651800;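 also: recombinant mutant TCR 2C K166C tagged with TAMRA read by polarization; 0% = receptor in buffer alone and 100% = receptor with positive control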
PAD4 inh – blocks human protein arginine deiminase 4; Q9UM07; recombinant PAD4, RCA probe fluorescence polarization; inhibition, % at 6.36 µM; 330,000 tested, 0.41% active;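 active = percent inhibition above a cutoff equal to the mean of all tested compounds plus 3 SD, cut at about 15% in these data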;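 also: 0% = PAD4 with RCA probe and DMSO and 100% = probe without PAD4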
HTRA1 inh – blocks human HTRA1 serine peptidase; 340,000 tested, 0.5% active; Q92743; AID 504803; inhibition, % at 5.96 µM; recombinant HTRA1, FP-rhodamine activity-based probe, fluorescence polarization; in the data active = inhibition above about 36%;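 also: 0% = enzyme with DMSO and 100% = wells lacking enzyme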
HTRA1 inh conf – confirmation of human HTRA1 inhibitors. 1,600 tested, 66% active. inhibition, % at 5.96 µM. AID 540248. shares compounds with HTRA1 inh. recombinant HTRA1, FP-rhodamine activity-based probe, fluorescence polarization;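 active = mean inhibition over three repeats above a set limit taken from the earlier primary screen, cut at about 37% in these data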;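 also: 0% = HTRA1 with DMSO and 100% = wells lacking HTRA1; inhibitors block probe binding so polarization drops and inhibition rises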
BSA probe FL – counter-screen for TCR-CD3 interaction inhibitors: BSA probe | AID 652035 | 1,200 tested, 10% active | TAMRA-labeled BSA probe fluorescence counterscreen | inhibition, % at 9.4 µM | shares compounds with TCR-CD3 inh; in the data active = inhibition above about 23%;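 also: 0% = buffer low control and 100% = reference high control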
TCR-CD3 inh conf – confirmation of human TCR-CD3 interaction inhibitors; shares compounds with TCR-CD3 inh; TAMRA-labeled TCR probe fluorescence binding assay; inhibition, % at 9.4 µM; 1,200 tested, 48% active; AID 652036
PRMT1 confirm – confirmation of human PRMT1 inhibitors; shares compounds with PRMT1 inh; inhibition, % at 2.79 µM; AID 687036; recombinant His-PRMT1, activity-based probe fluorescence polarization; 3,300 tested, 42% active;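 active = mean inhibition across replicates above the hit cutoff derived for the earlier primary screen, cut at about 22% in these data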
ABHD4 confirm – ABHD4 (mouse) inhibition, FP confirmation | purified mABHD4, FP-Rh probe fluorescence polarization | inhibition, % at 8.92 µM | shares compounds with mABHD4 FP | 1,800 tested, 55% active;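 active = mean inhibition across replicates above the hit cutoff set in the primary screen, cut at about 30% in these data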;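 also: 0% = wild-type ABHD4 with DMSO and 100% = catalytically dead S159A mutant with DMSO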
SIAE confirm – human SIAE inhibition, confirmation | 2,300 tested, 13% active | AID 1117263 | SIAE FP-Rh activity-based probe, fluorescence polarization | inhibition, % at 9.66 µM | shares compounds with SIAE primary;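 active = mean inhibition of the replicates above the hit cutoff set in the primary screen, cut at about 17% in these data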;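 also: 0% = SIAE with DMSO and probe and 100% = probe without SIAE; inhibitors lower polarization as more probe stays unbound to SIAE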
The depositor's hits bear a star. Rows were chosen to be rich in hits. Some 2.9% of all compounds tested hit in one or more screens of this group. Rule as the data show it, unless noted: active = inhibition above about 19%; inactive = the rest.

How did O=C(O)c1cccc(Nc2ccc3nonc3c2[N+](=O)[O-])c1 do in these assays?
PRMT1 inh: 13; mABHD4 FP: -7; SIAE primary: -5; TCR-CD3 inh: -10; PAD4 inh: -3; HTRA1 inh: 6

Results for C[C@@H]1CNCCN1c1ccc(N2CCS(=O)(=O)CC2)c(C#N)c1 ?
PRMT1 inh: -3; mABHD4 FP: -5; SIAE primary: -1; TCR-CD3 inh: -1

How did CNc1ccc(Br)cc(C(=O)/C=C/c2cccc(OC)c2OC)c1=O do in these assays?
PRMT1 inh: 30*; mABHD4 FP: 39*; SIAE primary: 12; TCR-CD3 inh: 10; PAD4 inh: -3; HTRA1 inh: 39*; HTRA1 inh conf: 32; PRMT1 confirm: 18; ABHD4 confirm: 34*

Results for CCOC(=O)CC[C@@H]1CC[C@]2(CCCN(Cc3nccs3)C2)O1 ?
PRMT1 inh: -1; mABHD4 FP: 3; SIAE primary: 7

How did COc1ccc(CNc2nc3ccccc3n2C)c(OC)c1 do in these assays?
PRMT1 inh: 2; mABHD4 FP: -4; SIAE primary: -2; TCR-CD3 inh: -3; PAD4 inh: -3; HTRA1 inh: -6

What do the screens show for `Cc1c2cc(O)c(=O)cc-2oc2cc(O)c(O)cc12`?
PRMT1 inh: 67*; mABHD4 FP: 35*; SIAE primary: 56*; TCR-CD3 inh: 184*; PAD4 inh: 65*; HTRA1 inh: 49*; HTRA1 inh conf: 125*; BSA probe FL: active; TCR-CD3 inh conf: active; PRMT1 confirm: 137*; SIAE confirm: 104*

What do the screens show for `O=C(O)c1cc(N/N=C/c2ccc(-c3ccccc3)cc2)ccc1Cl`?
PRMT1 inh: 2; mABHD4 FP: 11; SIAE primary: -2; TCR-CD3 inh: 5; HTRA1 inh: 11

What do the screens show for `Cc1ccc(C)n1-c1ccc(N(C)C)cc1`?
PRMT1 inh: 19; mABHD4 FP: 32*; SIAE primary: 9; TCR-CD3 inh: 6; PAD4 inh: 0; HTRA1 inh: 38*; HTRA1 inh conf: 40*; ABHD4 confirm: 7

Results for Cc1ccc(O)c(N=CC2=C(O)c3ccccc3C2=O)c1 ?
PRMT1 inh: 4; mABHD4 FP: 34*; SIAE primary: -1; TCR-CD3 inh: 12; PAD4 inh: 4; HTRA1 inh: 44*; HTRA1 inh conf: 76*; ABHD4 confirm: 46*

How did O=c1c2ccccc2nc(COc2ccccc2)n1/N=C/c1cc([N+](=O)[O-])ccc1O do in these assays?
PRMT1 inh: 0; mABHD4 FP: 3; SIAE primary: 20*; TCR-CD3 inh: 23*; PAD4 inh: 0; HTRA1 inh: 36*; HTRA1 inh conf: 47*; BSA probe FL: -4; TCR-CD3 inh conf: 43*; SIAE confirm: -10

How did NS(=O)(=O)c1ccc(NC(=O)CSc2nnc(-c3cccs3)o2)cc1 do in these assays?
PRMT1 inh: -3; mABHD4 FP: 0; SIAE primary: -2
